From ChEMBL document CHEMBL1121617, “Antihypertensive ureidopiperidines” (1980) come the findings set out here.

Some results are limits rather than exact numbers.

In experiment [1] the test system is Rattus norvegicus. As to the kind of experiment: The percent fall in systolic blood pressure at 1.5 / 4 hr after peroral administration of 75 mg/kg in conscious renal hypertensive rats (RHR). It counts as functional, Artery. The settings on record: route oral. The method, boiled down: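 Conscious renal hypertensive rats, four per group, dosed orally. Starting systolic pressures were 160–200 mmHg. Percentage fall in systolic pressure was taken at 1.5 and/or 4 h after dosing. Falls under 10% were scored as ±.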

The subject of experiment [2] is Rattus norvegicus. As to the kind of experiment: The percent fall in systolic blood pressure at 1.5 / 4 hr after peroral administration of 50 mg/kg in conscious renal hypertensive rats (RHR). It counts as functional, Artery. The settings on record: route oral. The method, boiled down:
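Conscious renal hypertensive rats, four per group, with starting systolic pressures of 160-200 mmHg, were given a single oral dose. The value is the percentage fall in systolic pressure at 1.5 h, 4 h, or both after dosing. Falls below 10% are reported as ±.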

In experiment [3] the test system is Rattus norvegicus. As to the kind of experiment: Starting systolic blood pressure at dose of 10 mg/kg. The format is functional, Artery. The method in brief: (§1)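 DOCA/saline hypertensive rats, four per group, dosed orally at 50, 25 or 10 mg/kg. Mean starting systolic pressure was recorded for each group. Systolic pressure was then read 2, 6 and 24 h after dosing and reported as percentage fall from the starting value.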

Experiment [4] concerns Rattus norvegicus. As to the kind of experiment: The percent fall in systolic blood pressure at 1.5 / 4 hr after peroral administration of 10 mg/kg in DOCA/saline hypertensive rats at 2 hr. It counts as functional, Artery. The settings on record: route oral. The method, boiled down:
as §1

For experiment [5], the system named is Rattus norvegicus. As to the kind of experiment: Starting systolic blood pressure at dose of 50 mg/kg in rat. The format is functional, Artery. The method, boiled down:
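Mean systolic blood pressure before dosing for each group of four DOCA/saline hypertensive rats given 50 mg/kg orally. It indicates how far hypertension was established.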

Experiment [6] relates to Rattus norvegicus. As to the kind of experiment: The percent fall in systolic blood pressure at 1.5 / 4 hr after peroral administration of 10 mg/kg in DOCA/saline hypertensive rats at 24 hr. The format is functional, Artery. To be noted: route oral.
The test system of experiment [7] is Rattus norvegicus. As to the kind of experiment: The percent fall in systolic blood pressure at 1.5 / 4 hr after peroral administration of 10 mg/kg in DOCA/saline hypertensive rats at 6 hr. The format is functional, Artery. The settings on record: route oral. The method in brief: as §1
Experiment [8] concerns Rattus norvegicus. Kind of experiment: The percent fall in systolic blood pressure at 1.5 / 4 hr after peroral administration of 25 mg/kg in DOCA/saline hypertensive rats at 24 hr; Non significant, p>0.05. The format is functional, organism-based. Also noted: dose 25 mg/kg. The settings on record: Artery, at 25 mg/kg.
The subject of experiment [9] is Rattus norvegicus. Kind of experiment: The percent fall in systolic blood pressure at 1.5 / 4 hr after peroral administration of 25 mg/kg in DOCA/saline hypertensive rats at 6 hr. It counts as functional, Artery. To be noted: route oral. The method, boiled down:
as §1

The test system of experiment [10] is Rattus norvegicus. Kind of experiment: The percent fall in systolic blood pressure at 1.5 / 4 hr after peroral administration of 50 mg/kg in DOCA/saline hypertensive rats at 6 hr. The format is functional, Artery. The settings on record: route oral.
Experiment [11] has as its system Rattus norvegicus. As to the kind of experiment: The percent fall in systolic blood pressure at 1.5 / 4 hr after peroral administration of 25 mg/kg in DOCA/saline hypertensive rats at 2 hr. The format is functional, Artery. The settings on record: route oral. The method in brief:
as §1

Experiment [12] has as its system Rattus norvegicus. Kind of experiment: The percent fall in systolic blood pressure at 1.5 / 4 h after peroral administration of 50 mg/kg in DOCA/saline hypertensive rats at 2 hr. The settings on record: route oral. The format is functional, Artery.
For experiment [13], the system named is Rattus norvegicus. Kind of experiment: Starting systolic blood pressure at dose of 25 mg/kg. The format is functional, Artery. The method, boiled down: as §1
Experiment [14] relates to Rattus norvegicus. Kind of experiment: The percent fall in systolic blood pressure at 1.5 / 4 hr after peroral administration of 50 mg/kg in DOCA/saline hypertensive rats at 24 hr. The format is functional, Artery. The settings on record: route oral. The method in brief: as §1
The test system of experiment [15] is Rattus norvegicus. As to the kind of experiment: The percent fall in systolic blood pressure at 1.5 / 4 h after peroral administration of 50 mg/kg in conscious DOCA/saline hypertensive rats at 24 hr; Non significant. To be noted: Artery, at 50 mg/kg. On the set-up: dose 50 mg/kg. It counts as functional, organism-based. The method in brief: as §1
The test system of experiment [16] is Rattus norvegicus. Kind of experiment: The percent fall in systolic blood pressure at 1.5 / 4 hr after peroral administration of 50 mg/kg in DOCA/saline hypertensive rats at 2 hr; Non significant. The format is functional, organism-based. On the set-up: dose 50 mg/kg. The settings on record: Artery, at 50 mg/kg.
The subject of experiment [17] is Rattus norvegicus. As to the kind of experiment: Percent fall in systolic blood pressure at 1.5 / 4 hr after peroral administration of 50 mg/kg in DOCA/saline hypertensive rats at 6 h; Non significant. It counts as functional, organism-based. On the set-up: dose 50 mg/kg. The settings on record: Artery, at 50 mg/kg.

As to `Cc1cccc(C)c1NC(=O)NC1CCN(CCc2c[nH]c3ccccc23)CC1`, the Activity in the experiment with Rattus norvegicus [1] is reported as below 10.
In turn, `O=C(CCCN1CCC(NC(=S)Nc2ccccc2)CC1)c1ccccc1` showed an Activity in the experiment with Rattus norvegicus [2] of 20.
With `O=C(NC(=O)c1cccs1)NC1CCN(CCCC(=O)c2ccc(F)cc2)CC1`, the SP with Rattus norvegicus [3] amounted to 171 mmHg; in the experiment on Rattus norvegicus [5] it was 179 mmHg; in the experiment on Rattus norvegicus [13] it was 174 mmHg. Also, the Fall is 48% in the experiment on Rattus norvegicus [4]; 16% in the experiment with Rattus norvegicus [6]; 36% in the experiment with Rattus norvegicus [7]; “Not significant” with Rattus norvegicus [8]; 28% in the experiment on Rattus norvegicus [9]; 45% in the experiment on Rattus norvegicus [10]. The Fall in the experiment with Rattus norvegicus [11] worked out at 35%; with Rattus norvegicus [12], 49%; in the experiment with Rattus norvegicus [14], 21%.
As for `O=C(Nc1cccc(C(F)(F)F)c1)NC1CCN(CCc2c[nH]c3ccccc23)CC1`, the Fall result with Rattus norvegicus [15], in the experiment with Rattus norvegicus [16] and in the experiment with Rattus norvegicus [17] was “Not significant” in each case. The SP with Rattus norvegicus [5] was determined as 208 mmHg.
